# Calls of active or inactive are those of the source. The calls are words filed in the database; no cut-off is given here. Where a SMILES comes first, the peptide text is derived from it. [ ]: non-standard residue; d: D form. The star is where a group is joined. Orotyl(5-F) = O=C(c1[nH]c(=O)[nH]c(=O)c1F)*; Dap = NC[C@H](N)C(=O)O
# Experiments:
# [1] = biological target: T1, Beta-secretase 1 (Homo sapiens, UniProt P56817); experiment: Inhibition of human recombinant BACE1 using 7-methoxycoumarin-4-yl)acetyl-Ser-Glu-Val-Asn-Leu*Asp-Ala- Glu-Phe-Arg-Lys(2,4-dinitrophenyl)-Arg-Arg-NH2 as substrate by FRET assay
# Summary of the method: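 Recombinant human BACE1 and FRET substrate incubated 1 h in incubation buffer with compound at 2.0 or 0.2 μM. The N-terminal cleavage fragment was analysed by reverse-phase HPLC with fluorescence detection.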
# [2] = biological target: T1, Beta-secretase 1; experiment: Inhibition of human recombinant BACE1 using 7-methoxycoumarin-4-yl)acetyl-Ser-Glu-Val-Asn-Leu*Asp-Ala- Glu-Phe-Arg-Lys(2,4-dinitrophenyl)-Arg-Arg-NH2 as substrate at 2 uM by FRET assay
# Summary of the method: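 Recombinant human BACE1 incubated with FRET substrate and 2.0 μM compound in incubation buffer for 1 h. The N-terminal substrate cleavage fragment was measured by RP-HPLC with fluorescence detection.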
# [3] = biological target: T1, Beta-secretase 1; experiment: Inhibition of human recombinant BACE1 using 7-methoxycoumarin-4-yl)acetyl-Ser-Glu-Val-Asn-Leu*Asp-Ala- Glu-Phe-Arg-Lys(2,4-dinitrophenyl)-Arg-Arg-NH2 as substrate at 0.2 uM by FRET assay
# Summary of the method: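 Recombinant human BACE1 incubated with FRET substrate and 0.2 μM compound in incubation buffer for 1 h. The N-terminal cleavage fragment of the substrate was quantified by RP-HPLC with fluorescence detection.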
# [4] = biological target: T1, Beta-secretase 1; experiment: Activity of human recombinant BACE1 after 24 hrs
# Summary of the method: (§1)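 Peptides incubated with recombinant human BACE1 for 1 or 24 h in buffer, at the same BACE1 and peptide concentrations as the inhibition assay. The buffer was analysed by HPLC for the product of cleavage at the P1–P1′ amide bond.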
# [5] = biological target: T1, Beta-secretase 1; experiment: Activity of human recombinant BACE1 after 1 hr; summary of the method: as §1
# T1 sequence (P56817 whole entry, the tested form may be a part): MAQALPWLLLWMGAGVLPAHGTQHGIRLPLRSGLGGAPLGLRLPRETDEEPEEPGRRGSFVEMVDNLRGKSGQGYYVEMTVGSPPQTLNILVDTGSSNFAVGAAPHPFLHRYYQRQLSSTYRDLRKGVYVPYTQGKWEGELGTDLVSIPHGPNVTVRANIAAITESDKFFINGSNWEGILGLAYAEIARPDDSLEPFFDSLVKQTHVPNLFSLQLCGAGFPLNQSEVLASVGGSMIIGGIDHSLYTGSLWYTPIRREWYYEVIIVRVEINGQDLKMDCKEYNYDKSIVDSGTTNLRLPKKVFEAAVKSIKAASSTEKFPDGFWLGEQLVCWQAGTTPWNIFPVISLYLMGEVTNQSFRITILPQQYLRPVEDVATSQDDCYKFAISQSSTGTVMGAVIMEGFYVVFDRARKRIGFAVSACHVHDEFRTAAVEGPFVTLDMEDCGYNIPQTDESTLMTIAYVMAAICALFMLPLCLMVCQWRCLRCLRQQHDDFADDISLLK
SMILES,IC50 [1],inhibition [2],inhibition [3],Activity [4],Activity [5]
CC(C)C[C@H](NC(=O)[C@@H](NC(=O)[C@@H](N)CNC(=O)c1[nH]c(=O)[nH]c(=O)c1F)C(C)C)C(=O)N[C@@H](Cc1ccccc1)[C@@H](O)C(=O)Nc1cccc(C(=O)O)c1,26 nM,,,,
CC(C)C[C@H](NC(=O)[C@@H](NC(=O)[C@@H](N)CCC(=O)O)C(C)C)C(=O)N[C@@H](Cc1ccccc1)C(=O)N[C@@H](CO)C(=O)N[C@@H](C)C(=O)N[C@@H](CCC(=O)O)C(=O)N[C@@H](Cc1ccccc1)C(=O)O,,6%,,,
CC(C)C[C@H](NC(=O)[C@@H](NC(=O)[C@@H](N)CCC(=O)O)C(C)C)C(=O)N[C@@H](Cc1ccccc1)C(=O)N[C@H](CC(N)=O)C(=O)O,,29%,,,
CC(C)C[C@H](NC(=O)[C@@H](NC(=O)[C@@H](N)CNC(=O)c1[nH]c(=O)[nH]c(=O)c1F)C(C)C)C(=O)N[C@@H](Cc1ccccc1)C(=O)O (H-[Dap](Orotyl(5-F))VLF-OH),184 nM,90%,54%,Active,Active
CC(C)C[C@H](NC(=O)[C@@H](NC(=O)[C@@H](N)CCC(=O)O)C(C)C)C(=O)N[C@@H](Cc1ccccc1)C(=O)N[C@H](CN)C(=O)N[C@@H](C)C(=O)N[C@@H](CCC(=O)O)C(=O)N[C@@H](Cc1ccccc1)C(=O)O,,15%,,,
CC(C)C[C@H](NC(=O)[C@@H](NC(=O)[C@@H](N)CNC(=O)c1[nH]c(=O)[nH]c(=O)c1F)C(C)C)C(=O)N[C@@H](Cc1ccccc1)C(=O)N[C@@H](C(=O)O)C(C)C,82 nM,94%,69%,,
CC(C)[C@H](NC(=O)[C@@H](N)CCC(=O)O)C(=O)N[C@@H](CCCCN)C(=O)N[C@@H](Cc1ccccc1)C(=O)O (H-EVKF-OH),,10%,,,
CC(C)C[C@H](NC(=O)[C@@H](NC(=O)[C@@H](N)CCC(=O)O)C(C)C)C(=O)N[C@@H](Cc1ccccc1)C(=O)N[C@H](CS)C(=O)N[C@@H](C)C(=O)N[C@@H](CCC(=O)O)C(=O)N[C@@H](Cc1ccccc1)C(=O)O,,28%,,,
CC(C)C[C@H](NC(=O)[C@@H](NC(=O)[C@@H](N)CNC(=O)c1[nH]c(=O)[nH]c(=O)c1F)C(C)C)C(=O)N[C@@H](Cc1ccccc1)C(=O)N[C@@H](CO)C(=O)O,263 nM,85%,48%,inactive,inactive
CC(C)C[C@H](NC(=O)[C@@H](NC(=O)[C@@H](N)CNC(=O)c1[nH]c(=O)[nH]c(=O)c1F)C(C)C)C(=O)N[C@@H](Cc1ccccc1)C(=O)N[C@H](CC(N)=O)C(=O)O,86 nM,95%,65%,inactive,inactive
CC(C)C[C@H](NC(=O)[C@@H](NC(=O)[C@@H](N)CCC(=O)O)C(C)C)C(=O)N[C@@H](Cc1ccccc1)C(=O)N[C@H](CO)C(=O)O,,23%,,,
CC(C)[C@H](NC(=O)[C@@H](N)CNC(=O)c1[nH]c(=O)[nH]c(=O)c1F)C(=O)N[C@@H](CC(N)=O)C(=O)N[C@@H](Cc1ccccc1)C(=O)O (H-[Dap](Orotyl(5-F))VNF-OH),,< 5%,,,
CC(C)[C@H](NC(=O)[C@@H](N)CNC(=O)c1[nH]c(=O)[nH]c(=O)c1F)C(=O)N[C@@H](CC1CCCCC1)C(=O)N[C@@H](Cc1ccccc1)C(=O)N[C@H](CC(N)=O)C(=O)O,141 nM,92%,58%,,
CC(C)[C@H](NC(=O)[C@@H](N)CCC(=O)O)C(=O)N[C@@H](CC(N)=O)C(=O)N[C@@H](Cc1ccccc1)C(=O)O (H-EVNF-OH),,< 5%,,,
CC(C)[C@H](NC(=O)[C@@H](N)CNC(=O)c1[nH]c(=O)[nH]c(=O)c1F)C(=O)N[C@@H](CC1CCCCC1)C(=O)N[C@@H](Cc1ccccc1)C(=O)N[C@H](CO)C(=O)O,163 nM,92%,54%,,
CC(C)C[C@H](NC(=O)[C@@H](NC(=O)[C@@H](N)CCC(=O)O)C(C)C)C(=O)N[C@@H](Cc1ccccc1)C(=O)N[C@@H](CS)C(=O)N[C@@H](C)C(=O)N[C@@H](CCC(=O)O)C(=O)N[C@@H](Cc1ccccc1)C(=O)O,,< 5%,,,
CC(C)[C@H](NC(=O)[C@@H](N)CNC(=O)c1[nH]c(=O)[nH]c(=O)c1F)C(=O)N[C@@H](CC(N)=O)C(=O)N[C@@H](Cc1ccccc1)C(=O)N[C@@H](CC(N)=O)C(=O)O (H-[Dap](Orotyl(5-F))VNFN-OH),,< 5%,,,
CC(C)C[C@H](NC(=O)[C@@H](NC(=O)[C@@H](N)CNC(=O)c1[nH]c(=O)[nH]c(=O)c1F)C(C)C)C(=O)N[C@@H](Cc1ccccc1)C(=O)N[C@H](CO)C(=O)O,138 nM,94%,57%,inactive,inactive
CC(C)C[C@H](NC(=O)[C@@H](NC(=O)[C@@H](N)CNC(=O)c1[nH]c(=O)[nH]c(=O)c1F)C(C)C)C(=O)N[C@@H](Cc1ccccc1)C(=O)N[C@H](C)C(=O)O,169 nM,93%,53%,,
CC(C)C[C@H](NC(=O)[C@@H](NC(=O)[C@@H](N)CCC(=O)O)C(C)C)C(=O)N[C@@H](Cc1ccccc1)C(=O)N[C@@H](CN)C(=O)N[C@@H](C)C(=O)N[C@@H](CCC(=O)O)C(=O)N[C@@H](Cc1ccccc1)C(=O)O,,7%,,,
CC(C)C[C@H](NC(=O)[C@@H](NC(=O)[C@@H](N)CNC(=O)c1[nH]c(=O)[nH]c(=O)c1F)C(C)C)C(=O)N[C@@H](Cc1ccccc1)C(=O)N[C@@H](CC(N)=O)C(=O)O,173 nM,89%,56%,inactive,inactive
CC(C)C[C@H](NC(=O)[C@@H](NC(=O)[C@@H](N)CCC(=O)O)C(C)C)C(=O)N[C@@H](Cc1ccccc1)C(=O)N[C@H](CO)C(=O)N[C@@H](C)C(=O)N[C@@H](CCC(=O)O)C(=O)N[C@@H](Cc1ccccc1)C(=O)O,,28%,,,
CC(C)C[C@H](NC(=O)[C@@H](NC(=O)[C@@H](N)CCC(=O)O)C(C)C)C(=O)N[C@@H](Cc1ccccc1)C(=O)O (H-EVLF-OH),,8%,,,
